Calls of active or inactive are those of the source. No cut-off for these calls is given here.
How the values were obtained:
[1] = tested on: SH-SY5Y; assay: Cytotoxicity against human SH-SY5Y cells assessed as reduction in cell viability at 25 uM incubated for 24 hrs by Celltiter-blue assay; format: cell-based
How it was run: (§1)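 HepG2 or SH-SY5Y seeded 10×10^3 per well the day before in 1 g/L glucose medium with 2% FBS. Medium replaced with fresh 2% FBS, 1 g/L glucose medium containing compound (25 µM) for 24 h at 37 °C. CellTiter-Blue added for 4 h, fluorescence read at 560/590 nm. Viability given as % of vehicle/untreated cells. Mean ± SEM of ≥3 independent runs.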

[2] = (§2) Suppression of rotenone-induced ATP depletion in human HepG2 cells assessed as rescue of ATP level at 5 uM incubated for 2 hrs by Celltiter-Glo assay relative to control; format: functional
How it was run: (§3)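 HepG2 cells seeded 10×10^3 per well in 1 g/L glucose, 2% FBS medium the day before. Switched to glucose- and FBS-free medium containing 10 µM rotenone, with compound added at the same time, 2 h at 37 °C. ATP read by CellTiter-Glo luminescence, normalized to DMSO cells without rotenone. Mean ± SEM of ≥3 independent runs. Complex III inhibitors, where used, at 50 nM.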

[3] = tested on: HepG2; assay: Suppression of rotenone-induced ATP depletion in human HepG2 cells assessed as increase in rescue of ATP level at 1 uM incubated for 2 hrs by Celltiter-Glo assay; format: functional, cell-based; how it was run: as §3
[4] = Cytotoxicity against human HepG2 cells assessed as cell viability at 25 uM incubated for 24 hrs by Celltiter-blue assay relative to control; format: cell-based; details: read-out: Activity; how it was run: as §1
[5] = biological target: NAD(P)H dehydrogenase [quinone] 1 (Homo sapiens) (UniProt P15559); assay: Substrate activity at NQO1 in human HepG2 cells assessed as reduction in cell viability by WST-1 assay; format: cell-based
[6] = biological target: NAD(P)H dehydrogenase [quinone] 1 (Homo sapiens) (UniProt P15559); assay: Substrate activity at recombinant NQO1 (unknown origin) assessed as reduction in NADH level at 20 uM measured for 6 mins by microplate reader analysis
[7] = Cytotoxicity against […] assessed as reduction in cell viability by WST-1 assay; format: cell-based; details: r28
[8] = Suppression of rotenone-induced ATP depletion in human HepG2 cells assessed as rescue of ATP level incubated for 2 hrs by Celltiter-Glo assay relative to control; format: functional; set-up: concentration or dose not given beside the values; how it was run: as §3
[9] = biological target: NAD(P)H dehydrogenase [quinone] 1 (Homo sapiens) (UniProt P15559); assay: Substrate activity at NQO1 in human HepG2 cells assessed as reduction in cell viability in presence of NQO1 inhibitor dicoumarol by WST-1 assay; format: cell-based
[10] = tested on: HepG2; assay: Cytotoxicity against human HepG2 cells assessed as cell reduction in cell viability at 25 uM incubated for 24 hrs by Celltiter-blue assay; format: cell-based; details: hepg2, 24 h; how it was run: as §1
[11] = tested on: SH-SY5Y; assay: Cytotoxicity against human SH-SY5Y cells assessed as reduction in cell viability by WST-1 assay; format: cell-based
[12] = tested on: HepG2; assay: as §2; format: functional; how it was run: as §3
[13] = tested on: SH-SY5Y; assay: Cytotoxicity against human SH-SY5Y cells assessed as reduction in cell viability incubated for 24 hrs by Celltiter-blue assay; format: cell-based
[14] = Suppression of rotenone-induced ATP depletion in human HepG2 cells incubated for 2 hrs by Celltiter-Glo assay; format: functional, cell-based; details: HepG2, 2 h; how it was run: as §3
[15] = tested on: HepG2; assay: Cytotoxicity against human HepG2 cells assessed as reduction in cell viability incubated for 24 hrs by Celltiter-blue assay; format: cell-based; details: HepG2, 24 h
[16] = tested on: HepG2; assay: Suppression of rotenone-induced ATP depletion in human HepG2 cells assessed as increase in rescue of ATP level at 0.1 to 1 uM incubated for 2 hrs by Celltiter-Glo assay; format: functional, cell-based; details: dose microM 0.1-1, time 2.0 hrs; how it was run: as §3
[17] = tested on: HepG2; assay: Suppression of rotenone-induced ATP depletion in human HepG2 cells assessed as rescue of ATP level at 5 uM incubated for 2 hrs in presence of complex III inhibitor antimycin by Celltiter-Glo assay; format: functional, cell-based; how it was run: as §3
[18] = tested on: HepG2; assay: Suppression of rotenone-induced ATP depletion in human HepG2 cells assessed as rescue of ATP level at 5 uM incubated for 2 hrs in presence of NQO1 inhibitor dicoumarol by Celltiter-Glo assay; format: functional, cell-based
[19] = tested on: HepG2; assay: Suppression of rotenone-induced ATP depletion in human HepG2 cells assessed as rescue of ATP level at 5 uM incubated for 2 hrs in presence of complex III inhibitor myxothiazol by Celltiter-Glo assay; format: functional, cell-based; how it was run: as §3
[20] = tested on: HepG2; assay: Suppression of rotenone-induced ATP depletion in human HepG2 cells assessed as rescue of ATP level at 5 uM incubated for 2 hrs in presence of NQO1 irreversible inhibitor ES936 by Celltiter-Glo assay; format: functional, cell-based

Chain of NAD(P)H dehydrogenase [quinone] 1 (Homo sapiens) (P15559 whole entry): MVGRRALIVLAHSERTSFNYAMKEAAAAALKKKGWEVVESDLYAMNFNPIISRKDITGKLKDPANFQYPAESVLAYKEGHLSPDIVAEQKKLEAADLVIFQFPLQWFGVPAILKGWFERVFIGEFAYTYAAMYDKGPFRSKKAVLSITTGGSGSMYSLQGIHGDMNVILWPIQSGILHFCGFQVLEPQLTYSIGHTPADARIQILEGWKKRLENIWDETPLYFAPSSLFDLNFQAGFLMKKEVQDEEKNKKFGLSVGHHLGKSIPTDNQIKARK

Q: Which Activity [1] does the source give for `CC1=C(SC(C)(C)C)C(=O)c2ccccc2C1=O` here?
A: Toxic

Q: And the Activity [2]?
A: 70%

Q: For `O=C1C(Nc2ccc(F)c(C(F)(F)F)c2)=C(SC(F)(F)F)C(=O)c2ccccc21`, which Activity [3] is on record?
A: Active

Q: What about the viability at 24 h, 25 µM [4] of the same compound?
A: 65.8%

Q: What about the Activity [5] of the same compound?
A: Active

Q: What about the Activity [6] of the same compound?
A: Active

Q: And the Activity [1]?
A: Toxic

Q: And the Activity [7]?
A: Non-Toxic

Q: What about the Activity [8] of the same compound?
A: 58.6%

Q: And the Activity [9]?
A: inactive

Q: And the Activity [10]?
A: Toxic

Q: What about the Activity [11] of the same compound?
A: Non-Toxic

Q: For `NC1=C(Cl)C(=O)c2ccccc2C1=O`, which Activity [12] is on record?
A: inactive

Q: For `O=C1C(Cl)=C(NCc2ccccc2)C(=O)c2ccccc21`, which Activity [3] is on record?
A: Active

Q: What about the Activity [1] of the same compound?
A: Toxic

Q: And the Activity [2]?
A: 70%

Q: Which Activity [3] does the source give for `CCNC1=C(Nc2ccccc2)C(=O)c2ccccc2C1=O` here?
A: Active

Q: What about the Activity [1] of the same compound?
A: Non-Toxic

Q: For `O=C1C(Nc2cccc(C(F)(F)F)c2)=C(SC(F)(F)F)C(=O)c2ccccc21`, which Activity [3] is on record?
A: Active

Q: What about the Activity [1] of the same compound?
A: Toxic

Q: And the Activity [10]?
A: Toxic

Q: Which IC50 [13] does the source give for `CC1=C(CCCC(=O)NCCc2ccc(O)cc2)C(=O)c2ccccc2C1=O` here?
A: 76 µM

Q: And the EC50 [14]?
A: 0.8 µM

Q: And the Activity [6]?
A: inactive

Q: And the IC50 [15]?
A: > 100 µM

Q: And the Activity [16]?
A: Active

Q: Which results are given for `COC1=C(Nc2cc(C(F)(F)F)ccc2F)C(=O)c2ccccc2C1=O`?
A: Activity [3]: Active; Activity [5]: Active; Activity [1]: Non-Toxic; Activity [7]: Non-Toxic; Activity [9]: inactive; Activity [11]: Non-Toxic

Q: Which results are given for `CSC1=C(Nc2cc(C(F)(F)F)ccc2F)C(=O)c2ccccc2C1=O`?
A: Activity [3]: Active; Activity [1]: Non-Toxic

Q: With `O=C(OC1=C(c2ccccc2)C(=O)c2ccccc2C1=O)c1cccc([N+](=O)[O-])c1` as the compound, how does the Activity [1] read?
A: Toxic

Q: What does the source list for `CCOC1=C(Nc2ccccc2)C(=O)c2ccccc2C1=O`?
A: Activity [3]: inactive; Activity [1]: Non-Toxic

Q: With `CC1=C(CCCCCCCCCCO)C(=O)c2ccccc2C1=O` as the compound, how does the Activity [3] read?
A: inactive

Q: With `CCCCC1=C(C)C(=O)c2ccccc2C1=O` as the compound, how does the Activity [1] read?
A: Toxic

Q: Which Activity [3] does the source give for `CC1=C(Nc2ccc(F)c(C(F)(F)F)c2)C(=O)c2ccccc2C1=O` here?
A: Active

Q: What about the IC50 [13] of the same compound?
A: > 100 µM

Q: And the viability at 24 h, 25 µM [4]?
A: 101%

Q: What about the EC50 [14] of the same compound?
A: 0.91 µM

Q: And the Activity [5]?
A: Active

Q: What about the Activity [17] of the same compound?
A: inactive

Q: And the Activity [18]?
A: inactive

Q: What about the Activity [19] of the same compound?
A: inactive

Q: And the Activity [1]?
A: Non-Toxic

Q: And the IC50 [15]?
A: > 100 µM

Q: And the Activity [7]?
A: Non-Toxic

Q: What about the Activity [8] of the same compound?
A: 52.6%

Q: And the Activity [9]?
A: inactive

Q: And the Activity [16]?
A: Active

Q: What about the Activity [20] of the same compound?
A: inactive

Q: And the Activity [11]?
A: Non-Toxic

Q: For `CC(C)OC1=C(Nc2ccccc2)C(=O)c2ccccc2C1=O`, which Activity [3] is on record?
A: inactive

Q: For `O=C1C=C(Nc2ccc(F)c(C(F)(F)F)c2)C(=O)c2ccccc21`, which viability at 24 h, 25 µM [4] is on record?
A: 35.6%

Q: And the Activity [1]?
A: Non-Toxic

Q: What about the Activity [8] of the same compound?
A: 54.5%

Q: Which Activity [3] does the source give for `O=C1C(Cl)=C(NCc2cccc(C(F)(F)F)c2)C(=O)c2ccccc21` here?
A: Active

Q: Which Activity [1] does the source give for `COC(=O)c1ccc(NC2=C(Cl)C(=O)c3ccccc3C2=O)cc1` here?
A: Toxic

Q: What about the Activity [10] of the same compound?
A: Toxic

Q: What about the Activity [2] of the same compound?
A: 70%

Q: For `O=C1C=C(NCCCCO)C(=O)c2ccccc21`, which Activity [1] is on record?
A: Toxic

Q: For `CSC1=C(Nc2cccc(C(F)(F)F)c2)C(=O)c2ccccc2C1=O`, which Activity [1] is on record?
A: Non-Toxic

Q: For `O=C1C(Cl)=C(Nc2ccc(Nc3ccccc3)cc2)C(=O)c2ccccc21`, which Activity [1] is on record?
A: Toxic

Q: And the Activity [10]?
A: Toxic

Reference: ChEMBL document CHEMBL4699639, “Discovery of Novel 2-Aniline-1,4-naphthoquinones as Potential New Drug Treatment for Leber's Hereditary Optic Neuropathy (LHON)” (J Med Chem, 2020)
